High-throughput results as filed in PubChem BioAssay.
TAAR1 agonist: human TAAR1 agonists, primary screen, Fluo-8 calcium fluorescence, CHO RD-HGA16 cells; Trace amine-associated receptor 1 (Homo sapiens), Q96RJ0; vehicle wells 0%, saturating PEA agonist 100%; activation, % at 3 µM; 0.99% of 360,000 active; AID 624467, 2012;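 active means activation above the mean activation of all test compounds in the run plus 3 SD, cut at about 38% in these data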
Target sequence (Q96RJ0 whole entry, looked up): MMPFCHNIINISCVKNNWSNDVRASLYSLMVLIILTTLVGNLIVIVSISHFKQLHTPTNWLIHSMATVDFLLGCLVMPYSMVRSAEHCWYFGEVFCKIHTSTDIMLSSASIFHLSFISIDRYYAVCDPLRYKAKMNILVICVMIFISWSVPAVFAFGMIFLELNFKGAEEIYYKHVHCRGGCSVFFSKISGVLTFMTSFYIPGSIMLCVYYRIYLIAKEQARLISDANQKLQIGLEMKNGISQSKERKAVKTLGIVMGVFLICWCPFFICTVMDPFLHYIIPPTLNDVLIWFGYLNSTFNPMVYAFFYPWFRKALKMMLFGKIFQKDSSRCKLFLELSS
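System: CHO RD-HGA16 cells carrying human TAAR1 plus Gα16; Incubation: 17-24 h seeding, 75 min 37 °C dye, 30 min RT; Measured by: Fluo-8 fluorescence, 5 s baseline then 140 s kinetic read; Control set: DMSO and PEA EC100; Replication: single well for each compound.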
TAAR1 antag: human TAAR1 antagonists, primary screen, Fluo-8 calcium fluorescence, CHO RD-HGA16 cells. 1.5% of 360,000 active. antagonist. AID 624466, 2012. inhibition, % at 3 µM;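 active means inhibition above a per-plate cutoff, the mean inhibition of test compounds on that plate plus 3 SD, cut at about 49% in these data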;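 further: 0% = DMSO plus EC80 beta-PEA response and 100% = DMSO alone without agonist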
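Material: CHO RD-HGA16 cells bearing hTAAR1; compound dosing: one-point dosing, 3 µM nominal final; schedule: dye loading 75 min at 37 °C, then 30 min room temperature; measured by: calcium fluorescence with Fluo-8; control set: vehicle and agonist controls; replication: n of 1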
M4 PAM: human M4 muscarinic receptor positive allosteric modulators, primary screen, CHO-K1 cells, Fluo-8 calcium fluorescence. Muscarinic acetylcholine receptor M4 (Homo sapiens), P08173. CHO-K1 hM4/Gqi5, ACh EC20; 0% = ACh EC20, 100% = maximal ACh. activation, % at 3 µM. 0.4% of 360,000 active. AID 624126, 2012;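 active means activation above its plate's cutoff, the mean activation of sample wells plus 3 SD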
M4 antag: human M4 muscarinic receptor antagonists, primary screen, CHO cells, Fluo-8 calcium fluorescence; Muscarinic acetylcholine receptor M4 (Homo sapiens), P08173; CHO-hM4 cells, ACh EC80; inhibition, % at 3 µM; 0.73% of 360,000 active;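 active means inhibition above its plate's cutoff, the mean inhibition of sample wells plus 3 SD, cut at about 27% in these data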;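 further: 0% = acetylcholine EC80 with DMSO and 100% = DMSO without agonist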
M4 ag: human M4 muscarinic receptor agonists, primary screen, CHO-K1 cells, Fluo-8 calcium fluorescence | 0.14% of 360,000 active | CHO-K1 hM4/Gqi5; vehicle 0%, full acetylcholine response 100% | activation, % at 3 µM | Muscarinic acetylcholine receptor M4 (Homo sapiens), P08173;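 active means activation above the run mean over all test wells plus 3 SD, cut at about 32% in these data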;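 further: peak over basal fluorescence ratio per well then scaled between controls; 0% = DMSO wells and 100% = acetylcholine at EC100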
nonsel antag count: nonselective antagonists in TAAR1 counter-screen cells, counter-screen for hTAAR1 antagonist project, cell-based, fluorescence, calcium. shares compounds with TAAR1 antag. counterscreen cell line, antagonist mode. inhibition, % at 3 µM. 77% of 2,400 active. AID 651780, 2012; in the data active means inhibition above about 22%;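 further: CHO-Ga16 host cells stimulated with ATP at an EC80 level; 0% = agonist EC80 plus vehicle and 100% = vehicle without agonist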
TAAR1 ant conf: human TAAR1 antagonists, retest of hits, confirmation, cell-based, fluorescence | shares compounds with TAAR1 antag | TAAR1-expressing cells, fluorescence antagonist read-out | inhibition, % at 3 µM | 40% of 2,400 active | AID 651785, 2012; in the data active means inhibition above about 49%;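 further: CHO-Ga16 host cells challenged with agonist PEA near its EC80; 0% = agonist at EC80 plus vehicle and 100% = vehicle with no agonist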
Ga16 ag counter: calcium activation in Ga16-expressing cells, counter-screen for TAAR1 antagonist project, cell-based, fluorescence; shares compounds with TAAR1 antag; agonist counterscreen; activation, % at 3 µM; 18% of 2,400 active; in the data active means activation above about 12%;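 further: 0% = vehicle wells and 100% = saturating stimulus response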
TAAR1 ag counter: TAAR1 activation by candidate antagonists – cell-based, fluorescence, counter-screen for TAAR1 antagonist project; activation, % at 3 µM; shares compounds with TAAR1 antag; hTAAR1 cell line, agonist mode; 2% of 2,400 active; AID 651955, 2012; in the data active means activation above about 37%;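 further: CHO cells stably expressing TAAR1 with calcium dye readout; 0% = DMSO vehicle and 100% = full agonist response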
* marks the source's active call; other numbers are inactive results. Sampled rows, rich in hits. Any-hit rate of the full collection: about 3%.

O=C1c2ccccc2C(c2nnnn2-c2ccc3c(c2)OCCO3)N1Cc1cccnc1 (stereo unspecified) was read as TAAR1 agonist 1, TAAR1 antag -11, M4 PAM -1, M4 antag 0 and M4 ag 1.
`O=C(COC(=O)Cn1cnc2ccccc2c1=O)Nc1ccc(Cl)c(C(F)(F)F)c1` gave TAAR1 agonist 27, TAAR1 antag 8, M4 PAM -7, M4 antag 1 and M4 ag 9.
For CC(C)N(Cc1ccccc1)C(=O)/C=C/c1ccccc1[N+](=O)[O-] the results were TAAR1 agonist 4, TAAR1 antag -14, M4 PAM 1, M4 antag 4 and M4 ag 1.
Screening CCOC(=O)[C@]12CCCC=C1N(Cc1ccco1)C(=O)[C@H](CC(=O)NCC13CC4CC(CC(C4)C1)C3)C2 returned TAAR1 agonist -1, TAAR1 antag -21, M4 PAM -2, M4 antag -16 and M4 ag 3.
CN(C)S(=O)(=O)c1cccc(NC(=O)COc2ccccc2C(=O)NCc2ccccc2)c1 was read as TAAR1 agonist 13, TAAR1 antag 63*, M4 PAM -11, M4 antag 5, M4 ag 15, nonsel antag count 25*, TAAR1 ant conf 47, Ga16 ag counter 11 and TAAR1 ag counter 11.
`COc1ccc(C(O)c2nc(-c3cccc4cccnc34)cs2)cc1` (stereo unspecified) gave TAAR1 agonist 1, TAAR1 antag -3, M4 PAM 6, M4 antag -5 and M4 ag 3.
CC(C)NC(=O)OC[C@@H]1CSCCS(=O)(=O)N1 was read as TAAR1 agonist 2 and TAAR1 antag 10.
`COCCCNC(=O)/C(C#N)=C/c1c(N2CCN(c3ccccc3)CC2)nc2c(C)cccn2c1=O` gave TAAR1 agonist 11, TAAR1 antag 50*, M4 PAM -3, M4 antag -4, M4 ag 14, nonsel antag count 19, TAAR1 ant conf 36, Ga16 ag counter 6 and TAAR1 ag counter 6.
CN(C)/C=C/C(=O)c1ccc(Oc2ncccn2)cc1 was read as TAAR1 agonist 12, TAAR1 antag -2, M4 PAM -3, M4 antag -9 and M4 ag 2.
`Cc1ccc(-c2ccc(/C=C3\C(=O)ON=C3c3ccccc3)o2)c([N+](=O)[O-])c1` gave TAAR1 agonist 21, TAAR1 antag 65*, M4 PAM 13, M4 antag 13, M4 ag 0, nonsel antag count 78*, TAAR1 ant conf 81*, Ga16 ag counter 24* and TAAR1 ag counter 28.
`O=C(NCc1ccccc1)C(c1ccc(-c2ccccc2)cc1)N1CCN(c2ccccc2F)CC1` (stereo unspecified) gave TAAR1 agonist 0, TAAR1 antag -31, M4 PAM 15, M4 antag -3 and M4 ag 0.
CCOC(=O)N1CCC(NC(=O)c2ccc3c(c2)sc2nc(-c4ccccc4)cn23)CC1 was read as TAAR1 agonist 17, TAAR1 antag 57*, M4 PAM 4, M4 antag -8, M4 ag 11, nonsel antag count 31*, TAAR1 ant conf 35, Ga16 ag counter 10 and TAAR1 ag counter 8.
`O=C1NC(=Nc2ccccc2)S/C1=C\c1cccn1-c1ccccc1` gave TAAR1 agonist 4, TAAR1 antag 73*, M4 PAM 6, M4 antag 14, M4 ag 5, nonsel antag count 32*, TAAR1 ant conf 43, Ga16 ag counter 3 and TAAR1 ag counter 2.
COc1ccc(-c2cc(C(=O)N(C)Cc3ccc(F)cc3)c3ccccc3n2)cc1OC was read as TAAR1 agonist 5, TAAR1 antag 72*, M4 PAM -9, M4 antag 7, M4 ag 13, nonsel antag count 26*, TAAR1 ant conf 48, Ga16 ag counter 6 and TAAR1 ag counter 4.
Screening COCOc1cccc(CN2CCC2(C)C(=O)Nc2ccc(OC)c(OC)c2)c1 (stereo unspecified) returned TAAR1 agonist 3, TAAR1 antag -22, M4 PAM -1, M4 antag -8 and M4 ag 4.
Screening COc1cc(SC)ccc1C(=O)Nc1ccccc1C#N returned TAAR1 agonist 25, TAAR1 antag 50*, M4 PAM 8, M4 antag -3, M4 ag 0, nonsel antag count 9, TAAR1 ant conf 16, Ga16 ag counter 0 and TAAR1 ag counter 0.
For C=CCN1[C@@H](C)[C@H](c2ccccc2)Oc2cccc(N3CCCC(C)C3)c2S1(=O)=O (stereo partly specified) the results were TAAR1 agonist 16 and TAAR1 antag -25.
For NC(=O)c1nsc(C(=O)N(c2ccccc2F)C(C(=O)NCc2ccccc2)c2ccc(O)cc2)c1N (stereo unspecified) the results were TAAR1 agonist 14, TAAR1 antag 78*, M4 PAM -12, M4 antag 17, M4 ag 20, nonsel antag count 36*, TAAR1 ant conf 48, Ga16 ag counter 10 and TAAR1 ag counter 14.
Screening CCCCN(Cc1cc2ccccc2[nH]c1=O)S(=O)(=O)c1ccc(C)cc1 returned TAAR1 agonist 0, TAAR1 antag 63*, M4 PAM -4, M4 antag -7, M4 ag 8, nonsel antag count 14, TAAR1 ant conf 38, Ga16 ag counter 6 and TAAR1 ag counter 12.
For CCOC(=O)C1=c2s/c(=C\c3ccncc3)c(=O)n2C(N)=C(C(=O)OC)C1c1ccncc1 (stereo unspecified) the results were TAAR1 agonist 4, TAAR1 antag 18, M4 PAM 0, M4 antag -2 and M4 ag 1.
O=C(NCc1ccc(F)cc1)C(=O)NCC1CCCN1S(=O)(=O)c1ccccc1 (stereo unspecified) was read as TAAR1 agonist -1, TAAR1 antag -6, M4 PAM 4, M4 antag -5 and M4 ag 4.
